Results on one compound are retold here after ChEMBL document CHEMBL1914421, “Aminomethyltetrazoles as potential inhibitors of the γ-aminobutyric acid transporters mGAT1-mGAT4: synthesis and biological evaluation” (Bioorg Med Chem, 2011).

The target of experiment [1] is T1, Sodium- and chloride-dependent GABA transporter 1 (Mus musculus, UniProt P31648). Description: Inhibition of mouse GAT1-mediated [3H]GABA uptake expressed in human HEK cells. Format: cell-based, HEK293. An outline of the steps: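 Specific [3H]GABA uptake measured at murine GAT1. Inhibition reported as pIC50 ± SEM from three independent experiments, each run in triplicate. Where stated, some values are the mean of two independent experiments, or one experiment in triplicate.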

Experiment [2] is described as follows: Inhibition of mouse GAT4-mediated [3H]GABA uptake expressed in human HEK cells. Format: cell-based. Conditions: HEK293. The procedure, abridged: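 Specific [3H]GABA uptake was measured at the murine transporter subtype, and results are given as pIC50 ± SEM from three independent experiments, each run in triplicate.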
Experiment [3] deals with T1, Sodium- and chloride-dependent GABA transporter 1. Description: Inhibition of mouse GAT1-mediated [3H]GABA uptake expressed in BHK cells. Type of experiment: cell-based.
Experiment [4] has as its target T2, GABA transporter 4 (Mus musculus, UniProt P31650).
T2 sequence (P31650 whole entry): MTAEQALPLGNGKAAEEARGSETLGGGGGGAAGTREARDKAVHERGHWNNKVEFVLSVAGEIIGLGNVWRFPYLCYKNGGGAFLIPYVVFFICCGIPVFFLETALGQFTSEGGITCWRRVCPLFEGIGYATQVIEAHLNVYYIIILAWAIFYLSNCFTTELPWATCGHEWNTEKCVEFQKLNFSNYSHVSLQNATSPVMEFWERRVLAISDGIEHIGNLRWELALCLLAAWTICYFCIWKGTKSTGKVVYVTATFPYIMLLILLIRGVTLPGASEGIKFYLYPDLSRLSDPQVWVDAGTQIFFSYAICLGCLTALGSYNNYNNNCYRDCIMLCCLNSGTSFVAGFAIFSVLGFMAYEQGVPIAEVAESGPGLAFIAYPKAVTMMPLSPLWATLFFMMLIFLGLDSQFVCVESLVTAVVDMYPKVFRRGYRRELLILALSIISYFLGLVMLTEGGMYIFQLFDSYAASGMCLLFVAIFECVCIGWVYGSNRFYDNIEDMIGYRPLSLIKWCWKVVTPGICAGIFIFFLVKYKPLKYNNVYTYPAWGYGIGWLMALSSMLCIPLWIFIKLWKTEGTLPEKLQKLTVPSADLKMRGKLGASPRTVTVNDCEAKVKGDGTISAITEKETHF
Description: Inhibition of mouse GAT4-mediated [3H]GABA uptake expressed in BHK cells. Type of experiment: cell-based.

With `COc1ccccc1C1(O)CCN(CCCn2c3ccccc3c3ccccc32)CC1`, the IC50 is 10.2 µM in experiment [1], 16.6 µM in experiment [2], 19.1 µM in experiment [3] and 15.1 µM in experiment [4].

One may read the IC50 as the concentration that inhibits the measured activity by half. A high value points to lower potency.
